Runt-CBFb FRET – inhibitors of human RUNX1 Runt domain binding to CBFb; AID 1496; 220,000 compounds, 0.46% hits; Q01196+Q13951; inhibition, % at 20 µM; Cerulean-Runt/Venus-CBFb FRET ratio 530/480, 1 h;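 active = inhibition over about 50% at 20 µM in the single-dose screen, limit read from the data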;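 also: 0% = DMSO wells and 100% = excess unlabeled CBFb competitor control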
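Assay system: Cerulean-Runt domain / Medium: Tris 50 mM pH 7.5, KCl, K2SO4, 0.01% BSA / Timing: protein complex preformed 1 h, compound exposure 1 h, room temperature, dark / Measured by: FRET, excitation 422 nm, emission at 530 and 480 nm / Evaluation: loss of energy transfer signal / Control set: 5 µM unlabeled CBFb as full-inhibition high control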
RBBP9 inhibitor – blocks human serine hydrolase RBBP9; 220,000 compounds, 0.2% hits; recombinant RBBP9, FP-Rh probe fluorescence polarization; O75884; inhibition, % at 7.94 µM;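 active = inhibition above the campaign mean of all tested compounds plus 3 SD, cut at about 14% in these data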;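 also: plate controls were DMSO wells with RBBP9 for no effect and wells lacking RBBP9 protein for full effect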
Target sequence (O75884 whole entry, looked up): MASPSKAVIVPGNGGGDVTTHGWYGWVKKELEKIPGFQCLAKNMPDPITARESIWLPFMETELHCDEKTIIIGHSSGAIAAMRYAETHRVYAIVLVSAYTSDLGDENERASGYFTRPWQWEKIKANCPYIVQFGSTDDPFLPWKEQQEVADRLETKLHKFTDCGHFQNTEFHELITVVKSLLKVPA
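System: RBBP9 protein / Quantity: 2.5 µM RBBP9 dispensing solution, before mixing / Also added: Serine-hydrolase probe FP-Rh, 375 nM pre-mixing / Dosing: 7.94 µM single dose, 0.794% DMSO / Timing: enzyme-compound preincubation 30 min, then probe labeling 45 min, 25 °C / Signal: FP readout at 525/598 nm / Controls: DMSO-treated enzyme wells and wells lacking RBBP9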
Runt-SMMHC FRET – blocks binding of human RUNX1 Runt domain to CBFb-SMMHC; Q01196+Q13951; Cerulean-Runt/Venus-CBFb-SMMHC FRET ratio 530/480, 1 h; inhibition, % at 20 µM; 220,000 compounds, 0.74% hits;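 active = mean inhibition across duplicate retests at 20 µM reaching about 50%, limit read from the data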;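 also: 0% = DMSO wells and 100% = wells with excess untagged CBFb-SMMHC; inhibitors lower the FRET ratio by blocking Runt binding to CBFb-SMMHC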
Hck Nef HTS – inhibitors of human Hck kinase activated by Nef; P08631; inhibition, % at 20 µM; Recombinant Hck-YEEI plus Nef, Z-Lyte FRET kinase assay; 220,000 compounds, 0.68% hits;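 active = Hck-Nef kinase inhibition above about 50%, limit read from the data; inactive = inhibition below that limit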;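 also: 0% = DMSO with Hck plus Nef and 100% = Hck alone without Nef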
Target sequence (P08631 whole entry, looked up): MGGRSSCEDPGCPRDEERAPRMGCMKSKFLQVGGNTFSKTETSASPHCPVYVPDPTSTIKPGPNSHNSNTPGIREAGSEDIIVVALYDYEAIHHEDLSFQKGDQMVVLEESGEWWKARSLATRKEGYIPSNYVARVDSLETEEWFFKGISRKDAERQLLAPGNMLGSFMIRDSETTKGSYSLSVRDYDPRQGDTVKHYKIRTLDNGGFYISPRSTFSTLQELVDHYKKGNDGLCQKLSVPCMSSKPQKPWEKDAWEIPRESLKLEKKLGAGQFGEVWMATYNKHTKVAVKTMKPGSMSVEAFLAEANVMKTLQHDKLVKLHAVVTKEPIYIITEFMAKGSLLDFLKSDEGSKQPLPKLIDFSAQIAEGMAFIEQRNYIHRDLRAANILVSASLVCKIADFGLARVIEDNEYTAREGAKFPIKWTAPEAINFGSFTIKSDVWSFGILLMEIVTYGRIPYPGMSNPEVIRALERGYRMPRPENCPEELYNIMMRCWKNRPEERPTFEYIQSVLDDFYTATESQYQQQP
M18AAP inhibitor – blocks P. falciparum M18 aspartyl aminopeptidase; recombinant PfM18AAP, H-Glu-NHMec fluorogenic cleavage; inhibition, % at 7.35 µM; 290,000 compounds, 1.2% hits;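 active = inhibition above the campaign mean inhibition over all tested compounds plus 3 SD, cut at about 28% in these data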;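 also: 0% = plate median of test compound wells and 100% = 2 mM ZnCl2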
RanGTP-Impb inh – disruptors of Ran-importin-beta complex formation – biochemical, FRET, CFP-Ran, YFP-importin-beta, homogeneous, primary screen; 300,000 compounds, 1.1% hits; inhibition, % (concentration not given with the values); cell-free CFP-Ran/YFP-importin-beta FRET ratio;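 active = more than half of the replicate wells show a fall in the fluorescence ratio signal beyond about 16%, limit read from the data, passing the limit was not always enough; inconclusive = exactly half of the replicate wells pass the set limit; inactive = fewer than half of replicates pass the limit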;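 also: 0% = DMSO wells and 100% = Ran loaded with GDP instead of GTP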
Numbers without * were called inactive; ? = inconclusive; . = no result shown. Shown are actives, neighbours in structure and some others; about 2.9% of the full set was active somewhere.

SMILES	Runt-CBFb FRET	RBBP9 inhibitor	Runt-SMMHC FRET	Hck Nef HTS	M18AAP inhibitor	RanGTP-Impb inh
C=CCn1c(-c2cc(-c3ccccc3)sc2N)n[nH]c1=S	37.4	0.1	17.3	15.7	28.3*	?
Cc1ccc(NNC(=O)c2c(C)noc2C)cc1Cl	3.3	-3.3	-3.4	8.3	30.0*	-3.4
CC1Cc2cc(S(=O)(=O)NCc3ccccc3)ccc2N1C(=O)C1CCC1 (stereo unspecified)	.	.	.	.	-19.6	0.8
CCOc1ccc(C2=C/C(=C/c3cccnc3)C(=O)O2)cc1	11.7	0.8	77.6	-2.9	-15.1	28.9*
CCc1cc2c(=O)c(-c3nc4ccccc4n3C)coc2c(CN2CCCC(C)C2)c1O (stereo unspecified)	.	.	.	.	6.2	7.1
Cc1cccc(NC(=O)[C@H](Cc2ccccc2)NC(=O)[C@@H]2Cc3ccccc3CN2)c1	.	.	.	.	-0.2	1.6
COc1ccc(N2CC(NC(=O)N3CCN(C(=O)c4ccco4)CC3)CC2=O)cc1OC (stereo unspecified)	.	.	.	.	.	-3.0
O=C(c1ccccc1Br)N1CCN(Cc2ccc3c(c2)OCO3)CC1	.	.	.	.	6.2	-0.7
COc1ccc(C(=O)N2CCN(c3nc4cc(C)ccc4cc3C#N)CC2)c(OC)c1	7.9	-2.8	9.8	3.5	-3.5	3.1
NC(=O)c1cc(Br)cc(C2CCCCC2)c1O	0.6	-9.8	-1.2	10.2	1.4	0.0
O=S(=O)(c1ccc2c(c1)OCCO2)N1CCN(Cc2ccc3c(c2)OCO3)CC1	1.0	2.5	-2.1	0.7	-7.5	-2.3
Clc1ccc(-c2nc(N3CCCCC3)nc3ccccc23)cc1	4.7	-0.6	87.6*	3.1	4.4	25.3*
COC(=O)c1ccc(NS(=O)(=O)NC(=O)c2cn(C)c3ccccc23)cc1	.	.	.	.	-1.4	-0.6
Cc1ccc(S(=O)(=O)Nc2cccc(C(=O)NCCCn3ccnc3)c2)cc1F	.	.	.	.	.	-2.7
Nc1nc2nc(-c3cccs3)cc(C(F)(F)F)n2n1	66.0*	-4.3	91.1*	110.0*	-0.5	62.3*
Cc1ccc(NC(=O)N2CCCCCC2)c(C)c1	.	.	.	.	6.9	-0.4
CCOc1ccc(N2C(=O)C(Cl)=C(N3CCOCC3)C2=O)cc1	.	.	.	.	29.1*	-4.4
CCOc1ccc(N2C(=O)C(Cl)=C(Nc3ccccc3O)C2=O)cc1	24.7	-0.9	2.4	0.8	33.2*	-2.7
Cc1ccc(C(=O)c2coc3cc([N+](=O)[O-])c(O)c([N+](=O)[O-])c23)cc1	24.3	12.0	14.8	4.7	33.4*	-3.9
COc1cc(C2C(C#N)=C(N)Oc3cc(O)ccc32)cc2c1OCO2 (stereo unspecified)	11.1	-6.6	41.0	-4.6	7.0	41.5*
Cc1ccc(C(=O)NN2C(=O)CSC2=S)cc1	-0.6	-14.9	-0.8	1.6	15.0	3.9
O=C(Nc1ccc2c(c1)CCCN2C(=O)c1ccco1)c1cc([N+](=O)[O-])ccc1Cl	.	.	.	.	.	3.7
N#Cc1c(N)n(-c2ccc(C(=O)O)cc2)c2nc3ccccc3nc12	92.2*	-12.2	81.7*	43.0	0.8	50.3*
Oc1c(Br)cc(/C=N/n2c(-c3ccccc3)n[nH]c2=S)c(Br)c1O	.	.	.	.	33.3*	-2.6
O=C(NC(=S)Nc1cnc2ccccc2c1)c1ccccc1	2.3	-1.7	-3.1	139.3*	4.3	7.5
SMILES	Runt-CBFb FRET	RBBP9 inhibitor	Runt-SMMHC FRET	Hck Nef HTS	M18AAP inhibitor	RanGTP-Impb inh
CCN1CCN(S(=O)(=O)c2ccc(Cl)c(C(=O)NC3CCCCC3)c2)CC1	.	.	.	.	.	3.5
CC(C)OC(=O)c1sc2nc(-c3ccccc3)ccc2c1N	-0.7	-3.6	4.3	0.1	7.1	20.2*
Cc1ccc(S(=O)(=O)/N=C2/C=C(Sc3ncn[nH]3)C(=O)c3ccccc32)c(C)c1	7.3	2.7	45.1	-1.7	37.7*	.
CCOC(=O)CC(=O)CSc1nc2c(cc1C#N)CCCCCC2	40.5	.	50.2*	.	.	13.6
CCOc1ccc(NC(=O)CN2C(=O)S/C(=C/c3cccn3C)C2=O)cc1	-11.7	-1.3	-46.7	17.9	3.3	16.4*
COc1cc(C(=S)N2CCCC2)ccc1O	42.2	4.0	66.5*	-0.1	-30.7	2.0
COc1ccc(CCOC(=O)c2ccc(N)c([N+](=O)[O-])c2)cc1	.	.	.	.	-9.2	1.0
O=C(O)CC1NC(=O)N(c2ccccc2)C1=O (stereo unspecified)	-2.6	-2.5	-5.7	-10.4	1.4	45.4*
COc1ccc(NC(=O)C/C(C)=N/NC(=O)c2ccco2)c([N+](=O)[O-])c1	.	.	.	.	3.0	0.6
Nc1nc(N)c(N=Nc2ccc(SCC(=O)O)cc2)c(=O)[nH]1	12.4	1.9	2.2	5.3	7.1	44.0*
Cc1ccc2nc(N3CCN(S(=O)(=O)c4ccc5c(c4)OCCO5)CC3)c(C#N)cc2c1	10.0	-3.5	32.8	1.8	4.0	6.4
CC1Oc2ccccc2N(CC(=O)NCCN2CCOCC2)C1=O (stereo unspecified)	.	.	.	.	-6.3	-1.7
CCCCn1nc(NC(=O)c2cccs2)c2cc3ccccc3nc21	25.6	-9.4	63.4*	12.6	1.4	73.5*
Cc1[nH]c2ccccc2c1/C=C/c1nc2ccccc2c(=O)[nH]1	17.6	-0.1	38.8	23.3	1.8	33.5*
CC(C)C(C(=O)Nc1ccccc1)N1C(=O)c2ccccc2C1=O (stereo unspecified)	.	3.2	1.9	13.4	8.6	2.4
Cc1ccc(-c2cc(C(=O)NCC3CCCO3)c3ccccc3n2)cc1C (stereo unspecified)	-5.6	-2.7	2.3	17.7	0.9	-1.7
CCc1ccc(NC(=O)CN(CC(=O)Nc2ccc(CC)cc2)CC(C)O)cc1 (stereo unspecified)	.	.	.	.	0.6	0.7
CN(Cc1ccco1)C(=O)C1CCCN(c2ncnc3c2nc2n3CCCCC2)C1 (stereo unspecified)	.	.	.	.	10.8	2.9
CC1CCCN(C(=O)C2CCN(S(=O)(=O)c3ccc4c(c3)CC(C)N4C(=O)C3CC3)CC2)C1 (stereo unspecified)	.	.	.	.	1.3	-1.3

Assay outcomes (PubChem BioAssay)
